Measured values: ChEMBL document CHEMBL3407457, “Microwave-assisted synthesis of certain pyrrolylpyridines, some derived ring systems and their evaluation as anticancer and antioxidant agents” (Eur J Med Chem, 2015)

Legend:
[1] = Growth inhibition of human BT549 cells after 48 hrs by sulforhodamine B assay; type: functional; conditions: BT-549, 48 h
How it was run: (§1)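 NCI-60 five-dose screen: cells incubated 48 h with five concentrations (0.01-100 µM), read by sulforhodamine B protein assay. Log concentration-% growth inhibition curves gave GI50 (50% decrease in net growth), TGI (total growth inhibition) and LC50 (net 50% loss of initial cells). 5-FU positive control.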

[2] = tested on: DU-145; assay: Growth inhibition of human DU145 cells after 48 hrs by sulforhodamine B assay; type: functional; conditions: DU-145, 48 h; how it was run: as §1
[3] = tested on: IGROV-1; assay: Growth inhibition of human IGROV1 cells after 48 hrs by sulforhodamine B assay; type: functional; conditions: IGROV-1, 48 h; how it was run: as §1
[4] = Growth inhibition of human UO31 cells after 48 hrs by sulforhodamine B assay; type: functional; conditions: UO-31, 48 h; how it was run: as §1
[5] = tested on: SR; assay: Growth inhibition of human SR cells after 48 hrs by sulforhodamine B assay; type: functional; how it was run: as §1
[6] = tested on: SNB-75; assay: Growth inhibition of human SNB75 cells after 48 hrs by sulforhodamine B assay; type: functional; conditions: SNB-75, 48 h; how it was run: as §1
[7] = Growth inhibition of human EKVX cells after 48 hrs by sulforhodamine B assay; type: functional; how it was run: as §1
[8] = Growth inhibition of human HOP92 cells after 48 hrs by sulforhodamine B assay; type: functional; conditions: HOP-92, 48 h; how it was run: as §1
[9] = Growth inhibition of human SF539 cells after 48 hrs by sulforhodamine B assay; type: functional; conditions: SF-539, 48 h; how it was run: as §1
[10] = tested on: NCI-H226; assay: Growth inhibition of human NCI-H226 cells after 48 hrs by sulforhodamine B assay; type: functional; conditions: NCI-H226, 48 h; how it was run: as §1
[11] = Growth inhibition of human MOLT4 cells after 48 hrs by sulforhodamine B assay; type: functional; conditions: MOLT-4, 48 h; how it was run: as §1
[12] = tested on: HOP-62; assay: Growth inhibition of human HOP62 cells after 48 hrs by sulforhodamine B assay; type: functional; conditions: HOP-62, 48 h; how it was run: as §1
[13] = Antioxidant activity assessed as DPPH radical scavenging activity at 10^-4 M incubated for 30 mins by spectrophotometry; type: physicochemical; conditions: 0.5 h, 100 µM
How it was run: (§2)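 Compound at 10^-3 or 10^-4 M mixed with methanolic DPPH (0.1 mL of 1 mM stock; 3 mL total volume), shaken, kept in the dark 30 min at room temperature. Absorbance read at 517 nm. Scavenging (%) = (A_control − A_sample)/A_control × 100, where the control is DPPH in methanol alone. BHT served as reference antioxidant. Triplicate, mean ± SD of three independent experiments.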

[14] = tested on: MCF7; assay: Growth inhibition of human MCF7 cells after 48 hrs by sulforhodamine B assay; type: functional; conditions: MCF7, 48 h; how it was run: as §1
[15] = Growth inhibition of human RPMI8226 cells after 48 hrs by sulforhodamine B assay; type: functional; conditions: RPMI-8226, 48 h; how it was run: as §1
[16] = tested on: MDA-MB-231; assay: Growth inhibition of human MDA-MB-231 cells after 48 hrs by sulforhodamine B assay; type: functional; conditions: MDA-MB-231, 48 h; how it was run: as §1
[17] = tested on: CCRF-CEM; assay: Growth inhibition of human CCRF-CEM cells after 48 hrs by sulforhodamine B assay; type: functional; how it was run: as §1
[18] = Antioxidant activity assessed as DPPH radical scavenging activity at 10^-3 M incubated for 30 mins by spectrophotometry; type: physicochemical; conditions: 0.5 h, 1000 µM; how it was run: as §2
[19] = tested on: SF-268; assay: Growth inhibition of human SF268 cells after 48 hrs by sulforhodamine B assay; type: functional; conditions: SF-268, 48 h; how it was run: as §1
[20] = tested on: HL-60(TB); assay: Growth inhibition of human HL-60(TB) cells after 48 hrs by sulforhodamine B assay; type: functional; conditions: HL-60, 48 h
How it was run: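 NCI-60 five-dose screen, HL-60(TB) being one of the leukemia subpanel lines. Cells exposed to five concentrations (0.01-100 µM) for 48 h. GI50 (concentration giving 50% decrease in net cell growth) read from log concentration-% growth inhibition curves; TGI and LC50 also derived. 5-fluorouracil as positive control.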

[21] = tested on: SN12C; assay: Growth inhibition of human SN12C cells after 48 hrs by sulforhodamine B assay; type: functional; how it was run: as §1
[22] = tested on: A498; assay: Growth inhibition of human A498 cells after 48 hrs by sulforhodamine B assay; type: functional; conditions: A498, 48 h; how it was run: as §1
[23] = Growth inhibition of human UACC62 cells after 48 hrs by sulforhodamine B assay; type: functional; conditions: UACC-62, 48 h; how it was run: as §1
[24] = Growth inhibition of human OVCAR4 cells after 48 hrs by sulforhodamine B assay; type: functional; conditions: OVCAR-4, 48 h; how it was run: as §1
[25] = tested on: NCI-H522; assay: Growth inhibition of human NCI-H522 cells after 48 hrs by sulforhodamine B assay; type: functional; conditions: NCI-H522, 48 h; how it was run: as §1
[26] = Growth inhibition of human HCT116 cells after 48 hrs by sulforhodamine B assay; type: functional; conditions: HCT-116, 48 h; how it was run: as §1
[27] = read-out: LC50 (the source's name)

Compound	GI50 [1]	GI50 [2]	GI50 [3]	GI50 [4]	GI50 [5]	GI50 [7]	GI50 [8]	GI50 [9]	GI50 [10]	GI50 [11]	GI50 [12]	GI50 [14]	GI50 [15]	GI50 [16]	GI50 [19]	GI50 [20]	GI50 [21]	GI50 [24]	GI50 [25]	GI50 [26]	other results
CC1CCCc2c1nc(N)c(C#N)c2-c1cccn1C (centres undefined)	69.1 µM	> 100 µM	70.8 µM	> 100 µM	3.39 µM	> 100 µM	47.9 µM	> 100 µM	64.6 µM	> 100 µM	> 100 µM	> 100 µM	79.4 µM	69.2 µM	> 100 µM	0.42 µM	30.2 µM	77.6 µM	66.1 µM	> 100 µM	TGI [5]: 20.4 µM; CC50 [5, 27]: 91.2 µM; GI50 [6]: 22.4 µM; TGI [6]: 85.1 µM; inhibition (INH) [13]: 9%; GI50 [17]: > 100 µM; inhibition (INH) [18]: 16%; GI50 [22]: 91.2 µM; GI50 [23]: 33.1 µM
Cn1cccc1-c1cc(-c2ccccc2)nc(N)c1C#N	60.2 µM	> 100 µM	> 100 µM	> 100 µM	35.5 µM	95.5 µM	0.01 µM	33.9 µM	> 100 µM	> 100 µM	81.3 µM	> 100 µM	53.7 µM	67.6 µM	79.4 µM	0.76 µM	> 100 µM	46.8 µM	61.6 µM	> 100 µM	GI50 [6]: 18.6 µM; TGI [6]: 77.6 µM; TGI [8]: 0.05 µM; inhibition (INH) [13]: 12%; GI50 [17]: 0.08 µM; LC50 (concentration causing net 50% loss of initial cells) [17]: 3.55 µM; TGI [17]: 0.38 µM; inhibition (INH) [18]: 27%; GI50 [22]: 91.2 µM; GI50 [23]: 44.7 µM
Cn1cccc1-c1cc(-c2cccs2)nc(N)c1C#N	> 100 µM	> 100 µM	> 100 µM	> 100 µM	5.37 µM	> 100 µM	> 100 µM	> 100 µM	> 100 µM	> 100 µM	> 100 µM	> 100 µM	> 100 µM	> 100 µM	> 100 µM	> 100 µM	> 100 µM	85.1 µM	> 100 µM	> 100 µM	TGI [5]: 67.6 µM; GI50 [6]: 45.7 µM; GI50 [17]: > 100 µM; GI50 [22]: > 100 µM; GI50 [23]: 87.1 µM
COc1ccc(-c2cc(-c3cccn3C)c(C#N)c(=O)[nH]2)cc1OC	34.7 µM	> 100 µM	–	–	0.48 µM	30.9 µM	0.05 µM	> 100 µM	> 100 µM	22.9 µM	> 100 µM	> 100 µM	> 100 µM	> 100 µM	> 100 µM	> 100 µM	> 100 µM	> 100 µM	> 100 µM	91.2 µM	TGI [8]: 9.77 µM; inhibition (INH) [13]: 17%; inhibition (INH) [18]: 31%
Cn1cccc1-c1cc(-c2cccs2)[nH]c(=O)c1C#N	> 100 µM	> 100 µM	22.9 µM	13.8 µM	> 100 µM	52.5 µM	10 µM	> 100 µM	69.2 µM	> 100 µM	83.2 µM	> 100 µM	> 100 µM	> 100 µM	> 100 µM	> 100 µM	> 100 µM	> 100 µM	25.7 µM	> 100 µM	TGI [4]: 27.5 µM; CC50 [4, 27]: 54.9 µM; GI50 [6]: 38.1 µM; TGI [8]: 40.7 µM; GI50 [17]: > 100 µM; GI50 [22]: 17.8 µM; GI50 [23]: 72.4 µM
Cc1cc(C(C)(C)C)c(O)c(C(C)(C)C)c1 [BUTYLATED HYDROXYTOLUENE]	–	–	–	–	–	–	–	–	–	–	–	–	–	–	–	–	–	–	–	–	inhibition (INH) [13]: 20%; inhibition (INH) [18]: 36%
Cn1cccc1-c1cc(-c2ccccc2)[nH]c(=O)c1C#N	85.1 µM	> 100 µM	> 100 µM	> 100 µM	> 100 µM	31.7 µM	0.11 µM	> 100 µM	> 100 µM	29.1 µM	> 100 µM	> 100 µM	> 100 µM	83.2 µM	> 100 µM	> 100 µM	> 100 µM	> 100 µM	> 100 µM	> 100 µM	GI50 [6]: 47.4 µM; TGI [8]: 0.13 µM; TGI [11]: 57.4 µM; GI50 [17]: > 100 µM; GI50 [22]: 27.5 µM; GI50 [23]: 97.7 µM
CC1CCCc2c1[nH]c(=O)c(C#N)c2-c1cccn1C (centres undefined)	> 100 µM	> 100 µM	> 100 µM	> 100 µM	> 100 µM	> 100 µM	> 100 µM	> 100 µM	> 100 µM	> 100 µM	> 100 µM	> 100 µM	> 100 µM	> 100 µM	> 100 µM	> 100 µM	> 100 µM	69.2 µM	> 100 µM	> 100 µM	GI50 [6]: 39.8 µM; GI50 [17]: > 100 µM; GI50 [22]: > 100 µM; GI50 [23]: > 100 µM
